We go through three compounds from paper PMC8798964 (Translational Cancer Research, 2021).

One data set concerns SU-DHL-6 cells. Kind of data set: Apoptosis assay. The data set is classed as cell-based. Summed up: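 SU-DHL-6 cells kept in RPMI 1640 with 10% heat-inactivated FBS and penicillin/streptomycin at 37 °C, 5% CO2. Seeded at 4×10^5/mL and left 24 h, then exposed to one of three concentrations of test compound, or DMSO control, for 24 or 48 h. Stained with Annexin V/7-AAD and read by flow cytometry. Live, early apoptotic and late apoptotic/dead populations counted.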

Data set [1] can be described thus: Pharmacokinetic study: plasma and brain concentration after a single oral dose. As to conditions: for Kp: male, SD, rat, brain/plasma, po. Type of data set: in vivo, SD rats. Summed up: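 Male SD rats (219.0–260.5 g), fasted overnight until 4 h post-dose, given one oral dose of 10, 15 or 55 mg/kg depending on compound. n=3 per time point (0.25–24 h). Jugular blood in K2EDTA; plasma by spinning at 4 °C. Brains taken after decapitation, homogenised in 3-fold saline. Samples precipitated with acetonitrile plus internal standards, then LC-MS/MS. Brain/plasma ratio calculated at Cmax.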

The nature of data set [2]: Ibrutinib concentration in CSF of a PCNSL patient. As to conditions: human, po, 560 mg. Type of data set: in vivo.
The subject of a further data set is PCNSL. As to conditions: cited from earlier work.
The mark [3] stands for this setting: phase II, monotherapy 560 mg/day, intent-to-treat analysis.

Molecules are shown by their SMILES. Read-outs that look alike come from different tables or passages of the source.

With `C=CC(=O)N1CCC[C@@H](n2nc(-c3ccc(Oc4ccccc4)cc3)c3c(N)ncnc32)C1` [ibrutinib], the Induction of apoptosis entry with SU-DHL-6 cells (SU-DHL-6, 0.5 µM) is recorded as “not observed”; in the data set on SU-DHL-6 cells (SU-DHL-6, 5 µM, 24 and 48 hours) it was “subtle”; in the data set with SU-DHL-6 cells (SU-DHL-6, 50 µM, 24 and 48 hours) it was “prominent”. Also, in data set [1], the Kp (commonly the ratio of the level in a tissue or fluid to that in plasma or blood) came out at 0.098. In data set [2], this compound came in with a concentration at 2 h of 0.309 ng/mL. Besides, the Disease control rate in the data set with PCNSL (phase II, monotherapy 560 mg/day, evaluable patients) was 70%; with PCNSL (setting [3]), 62%. For the same compound, in the data set on PCNSL (setting [3]), the Stable diseases was 10%. Besides, the “Objective response rate (ORR)” value with PCNSL (recurrent PCNSL patients, single drug, two clinical trials) is reported as 50–70%. Besides, the Clinical responses with PCNSL (refractory and recurrent PCNSL, 10 of 13 patients) is 77%. In the data set with PCNSL (refractory and recurrent PCNSL, cohort of 13), the “Patients who achieved CR” value is “five”.
Turning to `C=CC(=O)N1CCC([C@@H]2CCNc3c(C(N)=O)c(-c4ccc(Oc5ccccc5)cc4)nn32)CC1` [zanubrutinib], in the data set with SU-DHL-6 cells (SU-DHL-6, 50 µM, after another 24 hours (48 h)), the Pro-apoptosis effect result is “maintained”. For the same compound, the Induction of apoptosis result is “good ability in inducing cell apoptosis” in the data set with SU-DHL-6 cells (SU-DHL-6, 24 hours, 0.5 µM or higher) and “cells recovered from apoptosis” in the data set on SU-DHL-6 cells (SU-DHL-6, lower concentration, after another 24 hours (48 h)). In addition, the “Unbound concentration in brain” value in data set [1] (SD rats, 15 mg/kg orally, 4 hours after administration) is on record as “below the limit of detection”. The same compound gave a Kp in data set [1] of 0.035.
As to `CC#CC(=O)N1CC[C@@H](n2c(=O)n(-c3ccc(Oc4ccccc4)cc3)c3c(N)ncnc32)C1` [tirabrutinib], the Induction of apoptosis result in the data set with SU-DHL-6 cells (SU-DHL-6, three concentrations, 24 or 48 hours) was “only induced when cells were treated with high dose tirabrutinib for a relatively longer period of time (50 µM, 48 h)”. For the same compound, in data set [1], the Kp came out at 0.085. The ORR rate in the data set with PCNSL (phase I/II trial, relapsed/refractory PCNSL patients) is 64%.
